In brackets after ≈: the same amount, converted by molar mass.

One series deals with T1, TGF-beta receptor type-1 (Homo sapiens, UniProt P36897).
T1 sequence (P36897 whole entry): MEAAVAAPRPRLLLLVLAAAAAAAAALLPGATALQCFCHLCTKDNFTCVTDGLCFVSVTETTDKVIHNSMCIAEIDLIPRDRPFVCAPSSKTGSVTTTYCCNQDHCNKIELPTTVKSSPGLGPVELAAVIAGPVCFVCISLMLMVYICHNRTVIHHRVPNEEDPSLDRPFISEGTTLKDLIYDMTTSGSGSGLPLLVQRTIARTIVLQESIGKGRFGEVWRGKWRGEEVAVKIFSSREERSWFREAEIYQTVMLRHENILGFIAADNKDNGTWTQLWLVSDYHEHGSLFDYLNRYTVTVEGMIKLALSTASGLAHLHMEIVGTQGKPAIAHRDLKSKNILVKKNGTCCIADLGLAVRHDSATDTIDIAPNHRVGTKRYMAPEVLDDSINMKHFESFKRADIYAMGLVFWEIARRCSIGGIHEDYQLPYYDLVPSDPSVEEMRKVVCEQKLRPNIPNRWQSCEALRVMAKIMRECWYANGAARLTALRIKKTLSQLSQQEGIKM
The series can be described thus: Binding affinity to wild type human partial length TGFBR1 (D179 to M503 residues) expressed in bacterial expression system by KINOMEscan assay.

Series [1] has as its system Mycobacterium tuberculosis. The series can be described thus: Antitubercular activity against non-replicating Mycobacterium tuberculosis H37Rv expressing luxCDAB assessed as inhibition of bacterial growth incubated for 7 days under hypoxia conditions followed by incubation in normoxia conditions for 5 days by luminescence based analysis. In kind it is functional. Conditions: 288 h, time 12 day.

Series [2] in a line: Metabolic stability of the compound in CD-1 mouse liver microsomes assessed as parent compound remaining at 5 uM preincubated for 5 mins followed by NADPH addition and measured after 30 mins by LC-TOF/MS analysis. In kind it is ADME, Microsome. Conditions: time 35 min, read-out: Stability. Summed up:
(§1)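 Mouse liver microsomes incubated with compound in the presence of NADPH. Read-out is % parent compound remaining after 30 min.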
Background: Liver microsomes are vesicles of endoplasmic reticulum, rich in cytochrome P450 enzymes.

Series [3] is described as follows: Metabolic stability of the compound in CD-1 mouse liver microsomes at 5 uM by LC-TOF/MS analysis. The class given is ADME, Microsome. Summed up: as §1

Usually Kd stands for the concentration at which binding is half-saturated. Read a high Kd as weaker binding. In general, MIC50 refers to the lowest concentration that inhibits either 50% of growth or 50% of the strains tested, depending on the study. The MIC90 is an inhibitory concentration at the 90% level, which refers to growth in some studies and to a panel of isolates in others. Regarding `Cc1cccc(-c2nc(Nc3ccc4c(c3)ncn4C)c3ccccc3n2)n1`, the Kd on TGF-beta receptor type-1 was over 10 µM. Further, in series [1], the MIC50 is 1.3 µM (≈ 0.476 µg/mL) and the MIC90 was 5 µM (≈ 1.83 µg/mL).
On to `Cc1cccc(-c2nc(Nc3ccc4ccsc4c3)c3ccccc3n2)n1`, for which the remaining at 0.5 h, 5 µM in series [2] came to 8%. The equilibrium dissociation constant (Kd) on TGF-beta receptor type-1 was over 10 µM. The Stability entry in series [3] was “Stable”. Besides, in series [1], the MIC50 was under 0.3 µM and the MIC90 amounted to 0.3 µM (≈ 0.111 µg/mL).
Consider `Cc1cccc(-c2nc(Nc3ccc4ncccc4c3)c3ccccc3n2)n1`, for which, in series [1], the MIC50 is 0.3 µM (≈ 0.109 µg/mL) and the MIC90 came to 5 µM (≈ 1.82 µg/mL).
With `Cc1cccc(-c2nc(Nc3ccc4nn(C)cc4c3)c3ccccc3n2)n1`, in series [1], the MIC50 was under 0.3 µM and the MIC90 came out at 1.3 µM (≈ 0.476 µg/mL).
`Cc1cccc(-c2nc(Nc3ccc4nc(C)sc4c3)c3ccccc3n2)n1`: the remaining at 0.5 h, 5 µM in series [2] came out at 18%. Moreover, on TGF-beta receptor type-1, the Kd was over 10 µM. In series [3], the Stability entry is “Stable”. In series [1], the MIC50 is under 0.3 µM and the MIC90 was 0.3 µM (≈ 0.115 µg/mL).
In the case of `Cc1cc(Nc2nc(-c3cccc(C)n3)nc3ccccc23)ccn1`, in series [1], the MIC50 is under 0.3 µM and the MIC90 was found to be 1.3 µM (≈ 0.426 µg/mL).
As to `Cc1cccc(-c2nc(Nc3ccncc3)c3cc(O)ccc3n2)n1`, the remaining at 0.5 h, 5 µM in series [2] amounted to 20%. The Stability result in series [3] is recorded as “Stable”. Also, in series [1], the MIC50 was 1 µM (≈ 0.329 µg/mL) and the MIC90 worked out at 2.5 µM (≈ 0.823 µg/mL).
On to `Cc1cccc(-c2nc(Nc3ccc4occc4c3)c3ccccc3n2)n1`, for which the Kd on TGF-beta receptor type-1 is over 10 µM. Besides, in series [1], the MIC50 was under 0.3 µM and the MIC90 is 1.3 µM (≈ 0.458 µg/mL).
For `Clc1cccc(-c2nc(Nc3ccncc3)c3ccccc3n2)n1`, the remaining at 0.5 h, 5 µM in series [2] was 18%. In addition, the Stability entry in series [3] was “Stable”. Further, in series [1], the MIC50 is under 1 µM and the MIC90 was under 1 µM.
The compound `Cc1cccc(-c2nc(Oc3ccc4ncsc4c3)c3ccccc3n2)n1` registered a Kd at TGF-beta receptor type-1 of over 10 µM. Besides, in series [1], the MIC50 is under 0.3 µM and the MIC90 amounted to 0.3 µM (≈ 0.111 µg/mL).
On to `Cc1csc(-c2nc(Nc3ccncc3)c3ccccc3n2)n1`, for which, in series [1], the MIC50 is over 10 µM and the MIC90 is over 10 µM.
`Cc1cccc(-c2nc(Nc3ccc4ncsc4c3)c3ccccc3n2)n1`: in series [1], the MIC50 is under 0.3 µM and the MIC90 was 1.3 µM (≈ 0.48 µg/mL).
Consider `Cc1cccc(-c2nc(Nc3ccc4scnc4c3)c3ccccc3n2)n1`, for which, on TGF-beta receptor type-1, the Kd is over 10 µM. In series [1], the MIC50 was under 0.3 µM and the MIC90 worked out at 1.3 µM (≈ 0.48 µg/mL).
On to `Cc1cc(-c2nc(Nc3ccncc3)c3ccccc3n2)cs1`, for which, in series [1], the MIC50 was over 10 µM and the MIC90 is over 10 µM.
Consider `COc1cncc(-c2nc(Nc3ccncc3)c3ccccc3n2)n1`, for which, in series [1], the MIC50 is 5 µM (≈ 1.65 µg/mL) and the MIC90 is over 10 µM.
As to `FC(F)(F)c1cccc(-c2nc(Nc3ccncc3)c3ccccc3n2)n1`, the remaining at 0.5 h, 5 µM in series [2] worked out at 29%. For the same compound, the Stability result in series [3] is given as “Stable”. In addition, in series [1], the MIC50 was determined as 1 µM (≈ 0.367 µg/mL) and the MIC90 turned out to be 5 µM (≈ 1.84 µg/mL).
On to `c1ccc2c(Nc3ccncc3)nc(-c3cnccn3)nc2c1`, for which, in series [1], the MIC50 is 1 µM (≈ 0.3 µg/mL) and the MIC90 was over 10 µM.
Regarding `Cc1cccc(-c2nc(Nc3ccc4c(c3)nnn4C)c3ccccc3n2)n1`, in series [2], the remaining at 0.5 h, 5 µM was 28%. At TGF-beta receptor type-1, the Kd is over 10 µM. Moreover, the Stability entry in series [3] is “Stable”. Besides, in series [1], the MIC50 was under 0.3 µM and the MIC90 came to 1.3 µM (≈ 0.478 µg/mL).
Consider `Cc1cccc(-c2nc(Nc3ccc4nn[nH]c4c3)c3ccccc3n2)n1`, for which the Kd at TGF-beta receptor type-1 is over 10 µM. For the same compound, in series [1], the MIC50 is 1.3 µM (≈ 0.459 µg/mL) and the MIC90 came to 5 µM (≈ 1.77 µg/mL).
As to `c1ccc(-c2nc(Nc3ccncc3)c3ccccc3n2)nc1`, the remaining at 0.5 h, 5 µM in series [2] is 20%. For the same compound, the Stability result in series [3] is “Stable”. Besides, in series [1], the MIC50 is 1 µM (≈ 0.299 µg/mL) and the MIC90 is 2.5 µM (≈ 0.748 µg/mL).
Turning to `COc1ccc(Nc2nc(-c3cccc(C)n3)nc3ccccc23)cc1`, on TGF-beta receptor type-1, the Kd was over 10 µM. In series [1], the MIC50 was under 0.3 µM and the MIC90 was 1.3 µM (≈ 0.445 µg/mL).
For `Cc1cccc(-c2nc(Oc3ccc4scnc4c3)c3ccccc3n2)n1`, the Kd at TGF-beta receptor type-1 was over 10 µM. Besides, in series [1], the MIC50 was under 0.3 µM and the MIC90 was 0.3 µM (≈ 0.111 µg/mL).
In the case of `Cc1cccc(-c2nc(Nc3ccc4[nH]ncc4c3)c3ccccc3n2)n1`, the remaining at 0.5 h, 5 µM in series [2] was determined as 9%. Also, the Stability entry in series [3] is “Stable”. In series [1], the MIC50 is under 0.3 µM and the MIC90 was 5 µM (≈ 1.76 µg/mL).
For `COc1ccc2nc(-c3cccc(C)n3)nc(Nc3ccncc3)c2c1` the same measures were 23%, “Stable”, under 1 µM and under 1 µM.
`Fc1cccc(-c2nc(Nc3ccncc3)c3ccccc3n2)n1`: the remaining at 0.5 h, 5 µM in series [2] came out at 18%. In addition, the Stability entry in series [3] is “Stable”. In series [1], the MIC50 worked out at 1 µM (≈ 0.317 µg/mL) and the MIC90 came out at 5 µM (≈ 1.59 µg/mL).
As for `Cc1cccc(-c2cc3ccccc3c(Nc3ccncc3)n2)n1`, in series [1], the MIC50 was found to be 1 µM (≈ 0.312 µg/mL) and the MIC90 was over 10 µM.
For `Cc1cccc(-c2nc(Nc3ccc4ncoc4c3)c3ccccc3n2)n1` the same measures were 0.3 µM (≈ 0.106 µg/mL) and 5 µM (≈ 1.77 µg/mL).
Taken in the same sequence, the figures for `Cc1cccc(-c2nc(C)cc(Nc3ccncc3)n2)n1` were under 1 µM and over 10 µM.
Take `Cc1cccc(-c2nc(Nc3ccc4[nH]ccc4c3)c3ccccc3n2)n1`: in series [1], the MIC50 stood at 1.3 µM (≈ 0.457 µg/mL) and the MIC90 was determined as 1.3 µM (≈ 0.457 µg/mL).
`Cn1ccc(-c2nc(Nc3ccncc3)c3ccccc3n2)n1`: in series [1], the MIC50 is over 10 µM and the MIC90 was over 10 µM.
For `COc1ccc2c(Nc3ccncc3)nc(-c3cccc(C)n3)nc2c1`, the remaining at 0.5 h, 5 µM in series [2] came out at 12%. In series [3], the Stability result was “Stable”. Also, in series [1], the MIC50 came to 1 µM (≈ 0.343 µg/mL) and the MIC90 is 2.5 µM (≈ 0.858 µg/mL).
As to `c1ccc2c(Nc3ccncc3)nc(-c3ccc4c(c3)OCO4)nc2c1`, in series [1], the MIC50 is over 10 µM and the MIC90 was over 10 µM.
As for `c1cncc(-c2nc(Nc3ccncc3)c3ccccc3n2)c1`, in series [1], the MIC50 was over 10 µM and the MIC90 was over 10 µM.
As for `Cc1cccc(-c2nc(Nc3ccc4c(cnn4C)c3)c3ccccc3n2)n1`, in series [2], the remaining at 0.5 h, 5 µM was 9%. Also, in series [3], the Stability entry is listed as “Stable”. Besides, in series [1], the MIC50 was under 0.3 µM and the MIC90 was 1.3 µM (≈ 0.476 µg/mL).
With `Clc1cccc(-c2nc(Nc3ccncc3)c3ccccc3n2)c1`, in series [1], the MIC50 was over 10 µM and the MIC90 is over 10 µM.
Turning to `Cc1cccc(-c2nc(Nc3ccc4ncn(C)c4c3)c3ccccc3n2)n1`, in series [1], the MIC50 was determined as 0.3 µM (≈ 0.11 µg/mL) and the MIC90 was over 10 µM.
For the compound `c1cnc(-c2nc(Nc3ccncc3)c3ccccc3n2)nc1`, in series [1], the MIC50 was found to be 2.5 µM (≈ 0.751 µg/mL) and the MIC90 was over 10 µM.
Taken in the same sequence, the figures for `COc1cccc(-c2nc(Nc3ccncc3)c3ccccc3n2)n1` were 5 µM (≈ 1.65 µg/mL) and over 10 µM.
Turning to `CSc1cccc(Nc2nc(-c3cccc(C)n3)nc3ccccc23)c1`, in series [1], the MIC50 was under 0.3 µM and the MIC90 was determined as 1.3 µM (≈ 0.466 µg/mL).
For `Cc1cccc(-c2cc(Nc3ccncc3)c3ccccc3n2)n1` the same measures were 2.5 µM (≈ 0.781 µg/mL) and over 10 µM.
For `Fc1cccc(-c2nc(Nc3ccncc3)c3ccccc3n2)c1` the same measures were over 10 µM and over 10 µM.
As to `Cc1cccc(-c2nc(N(C)c3ccc4ncsc4c3)c3ccccc3n2)n1`, the Kd on TGF-beta receptor type-1 was over 10 µM. For the same compound, in series [1], the MIC50 was under 0.3 µM and the MIC90 was 1.3 µM (≈ 0.499 µg/mL).

Source of the values: ChEMBL document CHEMBL5370647 (J Med Chem, 2023).
